From ChEMBL document CHEMBL2203272, “New fluorescent bile acids: synthesis, chemical characterization, and disastereoselective uptake by Caco-2 cells of 3-deoxy 3-NBD-amino deoxycholic and ursodeoxycholic acid” (Bioorg Med Chem, 2012)

What was measured:
Caco-2 [1] = assay: Cellular uptake in human Caco2 cells at 10 uM at 4 to 37 degC after 90 mins by fluorescence assay; type: ADME, cell-based; conditions: caco-2, 1.5 h
Method in brief: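 Caco-2 grown 21 d on 24-well plates as polarised monolayers; compound at 10 μM in bicarbonated Krebs-Ringer buffer (HEPES, pH 7.4) with 0.1% DMSO, at 37°C or 4°C, sampled 5–90 min. Washed twice with ice-cold KRB, lysed in 1% Triton X-100, lysate fluorescence read at ex 485/em 520 nm, normalised to BCA protein. Active uptake = 37°C minus 4°C; mean ± SD, n = 3.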

Caco-2 [2] = assay: Cellular uptake in human Caco2 cells at 4 to 37 degC after 20 mins by fluorescence assay; type: ADME, cell-based; conditions: caco-2, 20 min
Method in brief: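 Uptake into 21-d Caco-2 monolayers over 20 min at 37°C and 4°C, in KRB pH 7.4 with 0.1% DMSO. Monolayers washed with ice-cold KRB and solubilised in 1% Triton X-100. Fluorescence read at ex 485/em 520 nm with BCA protein normalisation. Active part taken as the 37°C minus 4°C difference; n = 3.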

[3] = Cellular uptake in human Caco2 cells assessed as uptake rate at 1 to 100 uM at 4 to 37 degC after 20 mins by Eadie-Hofstee plot method; type: ADME, cell-based; conditions: Caco-2 cells
Method in brief: (§1)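 Caco-2 monolayers grown 21 d, exposed to 1–100 μM in bicarbonated Krebs-Ringer buffer (HEPES, pH 7.4, 0.1% DMSO) for 20 min at 37°C and 4°C. Washed twice with ice-cold KRB, lysed in 1% Triton X-100, fluorescence read at ex 485/em 520 nm and normalised to BCA protein. Active uptake = 37°C minus 4°C. Km/Vmax from Michaelis-Menten non-linear least squares fit, Eadie-Hofstee plot; n = 3.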

Huh-7 = assay: Cytotoxicity against human HuH7 cells assessed as cell viability at 1 to 100 uM up to 24 hrs by MTT assay; type: cell-based; conditions: huh-7, 24 h
Method in brief: (§2)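 HUH-7 and SKGT-4 cells exposed up to 100 μM for up to 24 h; viability by MTT assay.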

[4] = Cytotoxicity against human SKGT4 cells assessed as cell viability at 1 to 100 uM up to 24 hrs by MTT assay; type: cell-based; conditions: skgt4, 24 h; method in brief: as §2
Caco-2 [5] = assay: Cytotoxicity against human Caco2 cells assessed as cell viability at 1 to 100 uM up to 100 mins by MTT assay; type: cell-based; conditions: caco-2, 100 min
Method in brief: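 Caco-2 monolayers exposed to 1–100 μM for up to 100 min; viability by MTT assay.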

Caco-2 [6] = assay: Cellular uptake in human Caco2 cells assessed as uptake rate measured per mg of protein at 1 to 100 uM at 4 to 37 degC after 20 mins by Eadie-Hofstee plot method; type: ADME, cell-based; conditions: caco-2, 20 min; method in brief: as §1
Caco-2 [7] = assay: Cellular uptake in human Caco2 cells at 10 uM at 37 degC by fluorescence assay; type: ADME, cell-based; conditions: caco-2, 10 µM, TDE = time-dependent effect
Method in brief: (§3)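 21-d polarised Caco-2 monolayers incubated with 10 μM in KRB (pH 7.4, 0.1% DMSO) at 37°C or 4°C. Sampled at 5, 10, 15, 30, 45, 60 and 90 min. Cells washed twice with ice-cold KRB and lysed in 1% Triton X-100. Lysate fluorescence read at ex 485/em 520 nm and normalised to BCA protein; mean ± SD, n = 3.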

Caco-2 [8] = assay: Cellular uptake in human Caco2 cells at 10 uM at 4 degC by fluorescence assay; type: ADME, cell-based; conditions: caco-2, 10 µM, TDE = time-dependent effect; method in brief: as §3
[9] = Stability of the compound in MeCN/phosphate buffer assessed as compound remaining at pH 7.4 measured for 24 hrs by HPLC analysis; type: physicochemical; conditions: pH 7.4, 24 h
Method in brief: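 Solution at 0.01 mg/ml (stock) in 2% MeCN/phosphate buffer pH 7.4, held at 37°C for 24 h and injected hourly. Analysed by C18 reversed-phase HPLC with MeCN/pH 2.5 phosphate buffer gradient, 1.0 ml/min, column 37°C, detection 346 nm; remaining compound followed by peak area.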

| Structure (SMILES) | Drug uptake (Caco-2 [1]) | Drug uptake (Caco-2 [2]) | Km at 20 min, up to 100 µM [3] [µM] | Activity (Huh-7) | Activity [4] | Activity (Caco-2 [5]) | Vmax (Caco-2 [6]) [nmol/min/mg] | Drug uptake (Caco-2 [7]) | Drug uptake (Caco-2 [8]) | Stability [9] |
| --- | --- | --- | --- | --- | --- | --- | --- | --- | --- | --- |
| O=[N+]([O-])c1ccc(NC2CCCCC2)c2nonc12 | Active | Dose-dependent effect | – | – | – | – | – | – | – | – |
| C[C@H](CCC(=O)O)[C@H]1CC[C@H]2[C@@H]3CC[C@@H]4C[C@H](Nc5ccc([N+](=O)[O-])c6nonc56)CC[C@]4(C)[C@H]3C[C@H](O)[C@]12C | – | Dose-dependent effect | 28.2 | Non-toxic | Non-toxic | Non-toxic | 1.8 | tde | tde | – |
| C[C@H](CCC(=O)O)[C@H]1CC[C@H]2[C@@H]3[C@@H](O)C[C@@H]4C[C@@H](Nc5ccc([N+](=O)[O-])c6nonc56)CC[C@]4(C)[C@H]3CC[C@]12C | – | – | – | Non-toxic | Non-toxic | Non-toxic | – | tde | tde | Stable |
